Measurements: ChEMBL document CHEMBL4265871, “Novel alkylated azoles as potent antifungals” (Eur J Med Chem, 2017)
In brackets after ≈: the same amount, converted by molar mass. Activity calls are given as the source filed them. No cut-off for these calls is given here.

Key:
[1] = Selectivity index, ratio of EC50 for toxicity in human BEAS2B cells to MIC50 for antifungal activity against ITC and FLC-susceptible Candida albicans ATCC MYA-2876; assay type: cell-based; details: BEAS-2B cells, read-out: Selectivity Index
Outline: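 Ratio of the compound's EC50 against BEAS-2B cells to its MIC against the named C. albicans strain. […] For C. albicans strains other than ATCC 10231, trailing growth meant MIC-2 was taken, meaning 50% growth inhibition.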

Candida albicans [2] = assay: Antifungal activity against ITC and FLC-resistant Candida albicans ATCC 1237 incubated for 48 hrs by modified CLSI M27-A3 protocol based method; assay type: functional; details: ATCC 1237, 48 h
Outline: (§1)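 Because these Candida strains show trailing growth, MIC-2 was read, meaning 50% growth inhibition. Caspofungin and voriconazole were tested here; other controls came from earlier work.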

[3] = Selectivity index, ratio of EC50 for toxicity in human A549 cells to MIC for antifungal activity against Candida parapsilosis ATCC 22019
Candida albicans [4] = assay: Antifungal activity against Candida albicans ATCC 64124 incubated for 48 hrs by modified CLSI M27-A3 protocol based method; assay type: functional; details: ATCC 64124, 48 h
[5] = Selectivity index, ratio of EC50 for toxicity in human A549 cells to MIC50 for antifungal activity against ITC and FLC-resistant Candida albicans ATCC 1237; assay type: cell-based; details: read-out: Selectivity Index
Outline: (§2)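 Selectivity index is the EC50 against the mammalian line (A549 or BEAS-2B) divided by the MIC against the given fungal strain.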

Candida albicans [6] = assay: Antifungal activity against ITC and FLC-susceptible Candida albicans ATCC MYA-2310 incubated for 48 hrs by modified CLSI M27-A3 protocol based method; assay type: functional; details: ATCC MYA-2310, 48 h
[7] = Selectivity index, ratio of EC50 for toxicity in human BEAS2B cells to MIC for antifungal activity against Candida parapsilosis ATCC 22019; details: BEAS-2B cells
Candida albicans [8] = assay: Antifungal activity against ITC and FLC-susceptible Candida albicans ATCC MYA-2876 incubated for 48 hrs by modified CLSI M27-A3 protocol based method; assay type: functional; details: ATCC MYA-2876, 48 h; outline: as §1
Aspergillus nidulans = assay: Antifungal activity against Aspergillus nidulans ATCC 38163 incubated for 48 hrs by CLSI M38-A2 protocol based method; assay type: functional; details: ATCC 38163, 48 h, read-out: MIC100
[9] = Selectivity index, ratio of […] for toxicity in human A549 cells to MIC50 for antifungal activity against Aspergillus flavus ATCC MYA-3631; assay type: cell-based; details: read-out: Selectivity Index
Candida parapsilosis = assay: Antifungal activity against Candida parapsilosis ATCC 22019 incubated for 48 hrs by modified CLSI M27-A3 protocol based method; assay type: functional; details: Lodderomyces parapsilosis, ATCC 22019, 48 h; read-out: MIC100
Outline: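 For C. albicans ATCC 10231, C. krusei ATCC 6258 and C. parapsilosis ATCC 22019, MIC-0 was read, meaning complete growth inhibition. For azole controls, MIC-2 (50% growth inhibition) was reported instead. Caspofungin and voriconazole were tested here; other controls came from earlier work.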

Nakaseomyces glabratus = assay: Antifungal activity against Candida glabrata ATCC 2001 incubated for 48 hrs by modified CLSI M27-A3 protocol based method; assay type: functional; details: ATCC 2001, 48 h
Candida albicans [10] = assay: Antifungal activity against ITC and FLC-resistant Candida albicans ATCC MYA-90819 incubated for 48 hrs by modified CLSI M27-A3 protocol based method; assay type: functional; details: ATCC MYA-90819, 48 h
[11] = Selectivity index, ratio of EC50 for toxicity in human BEAS2B cells to MIC50 for antifungal activity against ITC and FLC-resistant Candida albicans ATCC 1237; assay type: cell-based; details: BEAS-2B cells, read-out: Selectivity Index; outline: as §2
[12] = Selectivity index, ratio of EC50 for toxicity in human A549 cells to MIC50 for antifungal activity against ITC and FLC-susceptible Candida albicans ATCC MYA-2310; assay type: cell-based; details: read-out: Selectivity Index; outline: as §2
A549 = assay: Toxicity in human A549 cells assessed as cell viability at 15.6 ug/ml incubated for 24 hrs by resazurin dye based assay; details: a549, 24 h
BEAS-2B = assay: Toxicity in human BEAS2B cells assessed as cell viability at 15.6 ug/ml incubated for 24 hrs by resazurin dye based assay
Candida albicans [13] = assay: Induction of membrane permeabilization in Candida albicans ATCC 10231 at 1 to 4 times MIC incubated for 1 hr by propidium iodide staining based fluorescence microscopy; assay type: functional, organism-based
Outline: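 C. albicans ATCC 10231 treated at 1× and 4× MIC and stained with propidium iodide, a membrane-impermeant dye, to detect membrane damage. Untreated cells, FLC (7.8 µg/mL) and KANB (C14) (7.8 µg/mL) serve as comparators.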

Row | Compound | selectivity ratio [1] | MIC50 (Candida albicans [2]) [µM] | selectivity ratio [3] | MIC50 (Candida albicans [4]) [µM] | selectivity ratio [5] | MIC50 (Candida albicans [6]) [µM] | selectivity ratio [7] | MIC50 (Candida albicans [8]) [µM] | MIC (Aspergillus nidulans) [µM] | selectivity ratio [9] | MIC (Candida parapsilosis) [µM] | MIC50 (Nakaseomyces glabratus) [µM] | MIC50 (Candida albicans [10]) [µM] | selectivity ratio [11] | selectivity ratio [12] | viability (A549) [%] | viability (BEAS-2B) [%] | Activity (Candida albicans [13])
1 | CCCCCC(O)(Cn1cncn1)c1ccccc1F (configuration not stated) | 32 | 3.5 (≈ 0.971 µg/mL) | 308 | > 113 | 38 | 3.5 (≈ 0.971 µg/mL) | 261 | 3.5 (≈ 0.971 µg/mL) | 1.7 (≈ 0.471 µg/mL) | 5 | 0.43 (≈ 0.119 µg/mL) | 3.5 (≈ 0.971 µg/mL) | 1.7 (≈ 0.471 µg/mL) | 32 | 38 | – | – | –
2 | CCCCCCC(O)(Cn1cncn1)c1ccccc1F (configuration not stated) | 32 | 3.3 (≈ 0.962 µg/mL) | 261 | > 107 | 32 | 3.3 (≈ 0.962 µg/mL) | 261 | 3.3 (≈ 0.962 µg/mL) | 1.6 (≈ 0.466 µg/mL) | 1 to 2 | 0.41 (≈ 0.119 µg/mL) | 3.3 (≈ 0.962 µg/mL) | 0.82 (≈ 0.239 µg/mL) | 32 | 32 | – | – | –
3 | CCCC(O)(Cn1cncn1)c1ccc(Cl)cc1Cl (configuration not stated) | 16 | 26 (≈ 7.8 µg/mL) | 1040 | 13 (≈ 3.9 µg/mL) | 4 | 13 (≈ 3.9 µg/mL) | 1040 | 6.5 (≈ 1.95 µg/mL) | 6.5 (≈ 1.95 µg/mL) | 2 | < 0.1 | 13 (≈ 3.9 µg/mL) | 13 (≈ 3.9 µg/mL) | 4 | 8 | > 85 | > 85 | –
4 | CCCCCCC(O)(Cn1cncn1)c1ccc(Cl)cc1 (configuration not stated) | 4 | 12.7 (≈ 3.91 µg/mL) | 1 | 102 (≈ 31.3 µg/mL) | 10 | 102 (≈ 31.3 µg/mL) | 1 | 25.3 (≈ 7.79 µg/mL) | 12.7 (≈ 3.91 µg/mL) | 1 | > 102 | > 102 | 12.7 (≈ 3.91 µg/mL) | 8 | 1 | – | – | –
5 | CCCCCC(O)(Cn1cncn1)c1ccc(Cl)cc1Cl (configuration not stated) | 32 | 5.9 (≈ 1.94 µg/mL) | 1100 | 5.9 (≈ 1.94 µg/mL) | 17 | 5.9 (≈ 1.94 µg/mL) | 1040 | 3 (≈ 0.985 µg/mL) | 1.5 (≈ 0.492 µg/mL) | 8 | < 0.09 | 5.9 (≈ 1.94 µg/mL) | 5.9 (≈ 1.94 µg/mL) | 16 | 17 | > 85 | > 85 | –
6 | CCCCCC(O)(Cn1cncn1)c1ccc(F)cc1 (configuration not stated) | 4 | 7 (≈ 1.94 µg/mL) | 65 | > 113 | 16 | 14.1 (≈ 3.91 µg/mL) | 69 | 28.1 (≈ 7.79 µg/mL) | 14.1 (≈ 3.91 µg/mL) | 1 | 1.7 (≈ 0.471 µg/mL) | 28.1 (≈ 7.79 µg/mL) | 3.5 (≈ 0.971 µg/mL) | 17 | 8 | – | – | –
7 | CCCCCC(O)(Cn1cncn1)c1ccc(F)cc1F (configuration not stated) | 4 | 26.4 (≈ 7.8 µg/mL) | 1040 | 26.4 (≈ 7.8 µg/mL) | 4 | 26.4 (≈ 7.8 µg/mL) | 1040 | 26.4 (≈ 7.8 µg/mL) | 3.3 (≈ 0.975 µg/mL) | 2 | < 0.1 | 26.4 (≈ 7.8 µg/mL) | 13.2 (≈ 3.9 µg/mL) | 4 | 4 | – | – | inactive
8 | CCCCCC(O)(Cn1cncn1)c1ccc(Cl)cc1 (configuration not stated) | 2 | 13.3 (≈ 3.91 µg/mL) | 522 | 26.5 (≈ 7.79 µg/mL) | 8 | 53.1 (≈ 15.6 µg/mL) | 522 | 53.1 (≈ 15.6 µg/mL) | 26.5 (≈ 7.79 µg/mL) | 1 | 0.2 (≈ 0.0588 µg/mL) | 13.3 (≈ 3.91 µg/mL) | 6.6 (≈ 1.94 µg/mL) | 8 | 2 | – | – | –
9 | CCCCCCC(O)(Cn1cncn1)c1ccccc1Cl (configuration not stated) | 32 | 3.2 (≈ 0.985 µg/mL) | 261 | > 102 | 32 | 6.3 (≈ 1.94 µg/mL) | 261 | 3.2 (≈ 0.985 µg/mL) | 0.19 (≈ 0.0585 µg/mL) | 8 to 16 | 0.39 (≈ 0.12 µg/mL) | 3.2 (≈ 0.985 µg/mL) | 6.3 (≈ 1.94 µg/mL) | 32 | 16 | – | – | –
10 | CCCCC(O)(Cn1cncn1)c1ccc(Cl)cc1Cl (configuration not stated) [HEXACONAZOLE] | 16 | 24.8 (≈ 7.79 µg/mL) | 1040 | 12.4 (≈ 3.9 µg/mL) | 4 | 6.2 (≈ 1.95 µg/mL) | 1040 | 6.2 (≈ 1.95 µg/mL) | 0.76 (≈ 0.239 µg/mL) | 8 | < 0.1 | 12.4 (≈ 3.9 µg/mL) | 6.2 (≈ 1.95 µg/mL) | 4 | 16 | > 85 | > 85 | –
11 | CCCCC(O)(Cn1cncn1)c1ccc(F)cc1F (configuration not stated) | 5 | 55.5 (≈ 15.6 µg/mL) | 1040 | 55.5 (≈ 15.6 µg/mL) | 2 | 112 (≈ 31.4 µg/mL) | 1200 | 27.7 (≈ 7.79 µg/mL) | 6.9 (≈ 1.94 µg/mL) | 2 | < 0.11 | 112 (≈ 31.4 µg/mL) | 55.5 (≈ 15.6 µg/mL) | 2 | 1 | – | – | –
12 | CCCCCCC(O)(Cn1cncn1)c1ccc(F)cc1 (configuration not stated) | 4 | 107 (≈ 31.3 µg/mL) | 65 | > 107 | 1 | 26.8 (≈ 7.81 µg/mL) | 65 | 26.8 (≈ 7.81 µg/mL) | 6.7 (≈ 1.95 µg/mL) | 1 | 1.6 (≈ 0.466 µg/mL) | 26.8 (≈ 7.81 µg/mL) | 3.3 (≈ 0.962 µg/mL) | 1 | 4 | – | – | –
13 | CCCCCC(O)(Cn1cncn1)c1ccccc1Cl (configuration not stated) | 32 | 3.3 (≈ 0.97 µg/mL) | 261 | > 106 | 32 | 3.3 (≈ 0.97 µg/mL) | 261 | 3.3 (≈ 0.97 µg/mL) | 3.3 (≈ 0.97 µg/mL) | 1 | 0.41 (≈ 0.12 µg/mL) | 3.3 (≈ 0.97 µg/mL) | 1.6 (≈ 0.47 µg/mL) | 32 | 32 | – | – | –
